Experimental data as given in ChEMBL document CHEMBL4152315, “Rational modification of a lead molecule: Improving the antifungal activity of indole - triazole - amino acid conjugates” (Eur J Med Chem, 2018).
Values after ≈ are worked out from the molar mass of the structure shown.

Key:
Candida albicans [1] = assay: Antifungal activity against Candida albicans MTCC 3958 assessed as zone of growth inhibition after 48 hrs; type: functional
Summary of the method: (§1)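 Agar well diffusion: Malt Yeast Agar (C. albicans) or Czapek Yeast Extract Agar (A. niger) swabbed with 100 µL inoculum at 1×10^5 CFU/mL; 6 mm wells filled with 128 µg/50 µL compound in 5% DMSO (10% DMSO for poorly soluble ones). DMSO negative controls, fluconazole reference. 28 °C for 48 h; zone of inhibition as mean of triplicates.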

Candida albicans [2] = assay: Antifungal activity against Candida albicans MTCC 3958 after 48 hrs; type: functional; conditions: MTCC 3958, 48 h
Summary of the method: (§2)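 Broth tube dilution MIC: tested at 128, 64, 32, 16 and 8 μg/mL; Yeast Malt Broth for C. albicans, Czapek Dox Broth for A. niger. Inoculum 1×10³ CFU/mL final; 5% DMSO negative control, fluconazole reference. Incubated dark on rotary shaker (180 rpm), 28 °C, 48 h (C. albicans) or 72 h (A. niger); lowest concentration preventing visible growth recorded.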

Aspergillus niger [3] = assay: Antifungal activity against Aspergillus niger MTCC 9933 assessed as zone of growth inhibition after 48 hrs; type: functional; summary of the method: as §1
Aspergillus niger [4] = assay: Antifungal activity against Aspergillus niger MTCC 9933 after 72 hrs; type: functional; conditions: MTCC 9933, 72 h; summary of the method: as §2
Erythrocyte = assay: Cytotoxicity against sheep RBC assessed as cell viability at 1 mg/ml after 24 hrs by MTT assay relative to control; type: cell-based, Ovis aries
Summary of the method: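 Sheep blood mixed 10:3 with Alsever's solution. Plasma was removed by centrifugation, and cells were washed three times in 1X PBS and diluted to 1×10^5 cells/mL. Cells were preincubated 24 h at 37 °C, then exposed to compound for 24 h at 37 °C. MTT (5 mg/ml stock) was added for 4 h, formazan was dissolved in DMSO, and A595 was read. Control wells received 10% DMSO diluent.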

COC(=O)CNC(=O)C(=O)c1c[nH]c2ccccc12
inhibition zone (IZ) (Candida albicans [1]): 10 mm | MIC90 (Candida albicans [2]): 128 µg/mL (≈ 492 µM)

O=C(O)CC[C@H](NC(=O)C(=O)c1cn(Cc2cn(Cc3ccccc3)nn2)c2ccccc12)C(=O)O
inhibition zone (IZ) (Candida albicans [1]): 14 mm | MIC90 (Candida albicans [2]): 32 µg/mL (≈ 65.4 µM) | inhibition zone (IZ) (Aspergillus niger [3]): 12 mm | MIC90 (Aspergillus niger [4]): > 32 µg/mL

O=C(O)CNC(=O)C(=O)c1cn(Cc2cn(Cc3ccccc3)nn2)c2ccccc12
inhibition zone (IZ) (Candida albicans [1]): 13 mm | MIC90 (Candida albicans [2]): 32 µg/mL (≈ 76.7 µM) | inhibition zone (IZ) (Aspergillus niger [3]): 10 mm | MIC90 (Aspergillus niger [4]): 128 µg/mL (≈ 307 µM)

COC(=O)[C@H](Cc1ccc(O)cc1)NC(=O)C(=O)c1cn(Cc2cn(Cc3ccccc3)nn2)c2ccccc12
inhibition zone (IZ) (Candida albicans [1]): 8 mm | MIC90 (Candida albicans [2]): 128 µg/mL (≈ 238 µM) | inhibition zone (IZ) (Aspergillus niger [3]): 10 mm | MIC90 (Aspergillus niger [4]): 128 µg/mL (≈ 238 µM)

C#CCn1cc(C(=O)C(=O)N[C@@H](CC(=O)OC)C(=O)OC)c2ccccc21
inhibition zone (IZ) (Candida albicans [1]): 13 mm | MIC90 (Candida albicans [2]): 64 µg/mL (≈ 173 µM)

C#CCn1cc(C(=O)C(=O)N[C@@H](Cc2ccc(O)cc2)C(=O)OC)c2ccccc21
inhibition zone (IZ) (Candida albicans [1]): 11 mm | MIC90 (Candida albicans [2]): 64 µg/mL (≈ 158 µM) | inhibition zone (IZ) (Aspergillus niger [3]): 10 mm | MIC90 (Aspergillus niger [4]): 128 µg/mL (≈ 317 µM)

O=C(N[C@@H](Cc1ccc(OCc2cn(Cc3ccccc3)nn2)cc1)C(=O)O)C(=O)c1cn(Cc2cn(Cc3ccccc3)nn2)c2ccccc12
inhibition zone (IZ) (Candida albicans [1]): 16 mm | MIC90 (Candida albicans [2]): 16 µg/mL (≈ 23 µM) | Activity (Erythrocyte): Non-Toxic | inhibition zone (IZ) (Aspergillus niger [3]): 15 mm | MIC90 (Aspergillus niger [4]): 32 µg/mL (≈ 46.1 µM)

COC(=O)[C@H](Cc1c[nH]c2ccccc12)NC(=O)C(=O)c1cn(Cc2cn(Cc3ccccc3)nn2)c2ccccc12
inhibition zone (IZ) (Candida albicans [1]): 9 mm | MIC90 (Candida albicans [2]): 128 µg/mL (≈ 228 µM) | inhibition zone (IZ) (Aspergillus niger [3]): 12 mm | MIC90 (Aspergillus niger [4]): 64 µg/mL (≈ 114 µM)

COC(=O)C[C@H](NC(=O)C(=O)c1c[nH]c2ccccc12)C(=O)OC
inhibition zone (IZ) (Candida albicans [1]): 15 mm | MIC90 (Candida albicans [2]): 32 µg/mL (≈ 96.3 µM) | inhibition zone (IZ) (Aspergillus niger [3]): 13 mm | MIC90 (Aspergillus niger [4]): 64 µg/mL (≈ 193 µM)

C#CCn1cc(C(=O)C(=O)N[C@@H](Cc2c[nH]c3ccccc23)C(=O)OC)c2ccccc21
inhibition zone (IZ) (Candida albicans [1]): 10 mm | MIC90 (Candida albicans [2]): 128 µg/mL (≈ 299 µM) | inhibition zone (IZ) (Aspergillus niger [3]): 9 mm | MIC90 (Aspergillus niger [4]): > 128 µg/mL

COC(=O)CC[C@H](NC(=O)C(=O)c1c[nH]c2ccccc12)C(=O)OC
inhibition zone (IZ) (Aspergillus niger [3]): 9 mm | MIC90 (Aspergillus niger [4]): > 128 µg/mL

O=C(O)C[C@H](NC(=O)C(=O)c1cn(Cc2cn(Cc3ccccc3)nn2)c2ccccc12)C(=O)O
inhibition zone (IZ) (Candida albicans [1]): 15 mm | MIC90 (Candida albicans [2]): 32 µg/mL (≈ 67.3 µM) | inhibition zone (IZ) (Aspergillus niger [3]): 13 mm | MIC90 (Aspergillus niger [4]): 64 µg/mL (≈ 135 µM)

COC(=O)CC[C@H](NC(=O)C(=O)c1cn(Cc2cn(Cc3ccccc3)nn2)c2ccccc12)C(=O)OC
inhibition zone (IZ) (Candida albicans [1]): 10 mm | MIC90 (Candida albicans [2]): 64 µg/mL (≈ 124 µM) | inhibition zone (IZ) (Aspergillus niger [3]): 11 mm | MIC90 (Aspergillus niger [4]): 64 µg/mL (≈ 124 µM)

COC(=O)[C@H](Cc1ccc(O)cc1)NC(=O)C(=O)c1c[nH]c2ccccc12
inhibition zone (IZ) (Aspergillus niger [3]): 9 mm | MIC90 (Aspergillus niger [4]): > 128 µg/mL

COC(=O)[C@H](Cc1ccc(OCc2cn(Cc3ccccc3)nn2)cc1)NC(=O)C(=O)c1cn(Cc2cn(Cc3ccccc3)nn2)c2ccccc12
inhibition zone (IZ) (Aspergillus niger [3]): 13 mm | MIC90 (Aspergillus niger [4]): 64 µg/mL (≈ 90.3 µM)

C#CCn1cc(C(=O)C(=O)N[C@@H](CCC(=O)OC)C(=O)OC)c2ccccc21
inhibition zone (IZ) (Candida albicans [1]): 9 mm | MIC90 (Candida albicans [2]): 128 µg/mL (≈ 333 µM)

C#CCOc1ccc(C[C@H](NC(=O)C(=O)c2cn(CC#C)c3ccccc23)C(=O)OC)cc1
inhibition zone (IZ) (Candida albicans [1]): 13 mm | MIC90 (Candida albicans [2]): 64 µg/mL (≈ 145 µM) | inhibition zone (IZ) (Aspergillus niger [3]): 13 mm | MIC90 (Aspergillus niger [4]): 64 µg/mL (≈ 145 µM)

O=C(N[C@@H](Cc1ccc(O)cc1)C(=O)O)C(=O)c1cn(Cc2cn(Cc3ccccc3)nn2)c2ccccc12
inhibition zone (IZ) (Candida albicans [1]): 15 mm | MIC90 (Candida albicans [2]): 16 µg/mL (≈ 30.6 µM) | inhibition zone (IZ) (Aspergillus niger [3]): 13 mm | MIC90 (Aspergillus niger [4]): > 32 µg/mL

COC(=O)[C@H](Cc1c[nH]c2ccccc12)NC(=O)C(=O)c1c[nH]c2ccccc12
inhibition zone (IZ) (Candida albicans [1]): 14 mm | MIC90 (Candida albicans [2]): 32 µg/mL (≈ 82.2 µM)

COC(=O)CNC(=O)C(=O)c1cn(Cc2cn(Cc3ccccc3)nn2)c2ccccc12
inhibition zone (IZ) (Candida albicans [1]): 12 mm | MIC90 (Candida albicans [2]): 64 µg/mL (≈ 148 µM) | inhibition zone (IZ) (Aspergillus niger [3]): 11 mm | MIC90 (Aspergillus niger [4]): 64 µg/mL (≈ 148 µM)

C#CCn1cc(C(=O)C(=O)NCC(=O)OC)c2ccccc21
inhibition zone (IZ) (Candida albicans [1]): 11 mm | MIC90 (Candida albicans [2]): 64 µg/mL (≈ 215 µM)

O=C(N[C@@H](Cc1c[nH]c2ccccc12)C(=O)O)C(=O)c1cn(Cc2cn(Cc3ccccc3)nn2)c2ccccc12
inhibition zone (IZ) (Candida albicans [1]): 14 mm | MIC90 (Candida albicans [2]): 32 µg/mL (≈ 58.5 µM) | inhibition zone (IZ) (Aspergillus niger [3]): 14 mm | MIC90 (Aspergillus niger [4]): > 32 µg/mL

COC(=O)C[C@H](NC(=O)C(=O)c1cn(Cc2cn(Cc3ccccc3)nn2)c2ccccc12)C(=O)OC
inhibition zone (IZ) (Candida albicans [1]): 11 mm | MIC90 (Candida albicans [2]): 128 µg/mL (≈ 254 µM)

OC(Cn1cncn1)(Cn1cncn1)c1ccc(F)cc1F [FLUCONAZOLE]
inhibition zone (IZ) (Candida albicans [1]): 19 mm | MIC90 (Candida albicans [2]): 16 µg/mL (≈ 52.2 µM) | inhibition zone (IZ) (Aspergillus niger [3]): 18 mm | MIC90 (Aspergillus niger [4]): 8 µg/mL (≈ 26.1 µM)
